Consider 8 molecules from ChEMBL document CHEMBL1123807, “Aldosterone antagonists. 2. New 7 alpha-(acetylthio)-15,16-methylene spirolactones” (1987).

What is called Inhibition is the relative decrease from the control value, in per cent.

The target of assay [1] is T1, Progesterone receptor (Oryctolagus cuniculus) (UniProt P06186).
T1 sequence (whole entry): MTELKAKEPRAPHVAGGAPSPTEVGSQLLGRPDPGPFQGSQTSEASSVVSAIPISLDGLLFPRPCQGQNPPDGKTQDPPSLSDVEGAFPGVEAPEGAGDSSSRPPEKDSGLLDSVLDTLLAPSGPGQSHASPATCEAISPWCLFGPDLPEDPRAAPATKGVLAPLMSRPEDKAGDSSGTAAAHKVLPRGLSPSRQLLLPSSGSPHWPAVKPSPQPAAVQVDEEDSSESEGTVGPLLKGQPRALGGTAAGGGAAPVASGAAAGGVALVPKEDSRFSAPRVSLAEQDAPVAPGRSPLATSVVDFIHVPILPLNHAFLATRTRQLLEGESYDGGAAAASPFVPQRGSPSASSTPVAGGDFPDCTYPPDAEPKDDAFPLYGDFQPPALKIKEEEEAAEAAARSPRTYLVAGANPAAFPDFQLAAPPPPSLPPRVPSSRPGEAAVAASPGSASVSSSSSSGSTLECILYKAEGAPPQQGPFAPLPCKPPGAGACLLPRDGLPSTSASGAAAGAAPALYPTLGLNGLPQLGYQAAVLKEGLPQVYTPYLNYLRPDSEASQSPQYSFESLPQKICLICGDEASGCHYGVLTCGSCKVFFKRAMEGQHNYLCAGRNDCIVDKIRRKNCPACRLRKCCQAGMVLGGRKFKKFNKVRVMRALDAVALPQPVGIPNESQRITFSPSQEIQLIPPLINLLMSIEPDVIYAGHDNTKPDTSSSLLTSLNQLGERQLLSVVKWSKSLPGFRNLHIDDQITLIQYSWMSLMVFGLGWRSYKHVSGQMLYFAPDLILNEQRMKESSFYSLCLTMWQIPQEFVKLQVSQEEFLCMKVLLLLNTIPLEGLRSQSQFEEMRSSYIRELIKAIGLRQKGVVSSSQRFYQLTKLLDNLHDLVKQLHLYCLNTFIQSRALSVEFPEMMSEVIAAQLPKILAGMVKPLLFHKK
The assay is described as follows: Relative binding to progesterone receptor compared to progesterone. The method in brief: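 Competitive binding to progesterone receptor from rabbit uterus using tritiated progesterone as ligand. Competition factor is the multiple of the concentration needed to give displacement equivalent to the standard; a high factor means weak binding.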

Assay [2] addresses T1, Progesterone receptor (Oryctolagus cuniculus). The assay is described as follows: Progestational activity by Clauberg test in rabbits as McPhail index after 3 mg subcutaneous dose. It is filed as functional. The method in brief: (§1)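 Castrated infantile female New Zealand rabbits (800–1000 g) were primed with estradiol 0.5 μg sc daily for 6 days. They then received compound over 5 days (total 3–100 mg sc or 30–300 mg po).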

For assay [3], the target named is T2, Mineralocorticoid receptor (Rattus norvegicus) (UniProt P22199).
T2 sequence (whole entry): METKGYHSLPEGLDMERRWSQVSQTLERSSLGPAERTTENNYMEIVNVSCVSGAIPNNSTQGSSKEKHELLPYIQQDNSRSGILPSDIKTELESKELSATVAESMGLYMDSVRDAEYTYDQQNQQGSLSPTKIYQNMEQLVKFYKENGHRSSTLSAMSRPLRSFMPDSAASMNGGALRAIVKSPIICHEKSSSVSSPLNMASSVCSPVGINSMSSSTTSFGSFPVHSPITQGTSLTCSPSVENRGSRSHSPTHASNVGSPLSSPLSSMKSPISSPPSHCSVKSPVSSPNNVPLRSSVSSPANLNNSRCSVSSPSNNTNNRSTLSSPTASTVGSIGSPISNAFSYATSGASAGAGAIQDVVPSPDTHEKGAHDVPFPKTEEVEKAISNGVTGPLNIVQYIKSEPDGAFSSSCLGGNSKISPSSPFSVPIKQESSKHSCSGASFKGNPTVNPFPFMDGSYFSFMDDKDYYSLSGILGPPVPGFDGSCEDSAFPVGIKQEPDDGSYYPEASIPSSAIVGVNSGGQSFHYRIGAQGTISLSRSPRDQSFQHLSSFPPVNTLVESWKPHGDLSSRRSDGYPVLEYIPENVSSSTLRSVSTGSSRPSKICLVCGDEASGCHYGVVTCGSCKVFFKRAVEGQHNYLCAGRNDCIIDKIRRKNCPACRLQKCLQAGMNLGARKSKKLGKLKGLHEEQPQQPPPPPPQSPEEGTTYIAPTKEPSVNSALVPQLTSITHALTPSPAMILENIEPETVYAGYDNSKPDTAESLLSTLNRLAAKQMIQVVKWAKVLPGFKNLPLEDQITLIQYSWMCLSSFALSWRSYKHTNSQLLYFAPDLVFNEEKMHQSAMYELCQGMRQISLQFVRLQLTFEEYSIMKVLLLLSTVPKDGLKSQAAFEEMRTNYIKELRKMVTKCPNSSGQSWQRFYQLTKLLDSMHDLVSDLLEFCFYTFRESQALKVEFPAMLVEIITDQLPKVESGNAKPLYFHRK
The assay is described as follows: Antialdosterone activity in rats administered orally compared to Spironolactone(100).

Assay [4] has as its target T1, Progesterone receptor (Oryctolagus cuniculus). The assay is described as follows: Progestational activity by Clauberg test in rabbits as McPhail index after 100 mg subcutaneous dose. It is filed as functional. The method in brief: as §1
The target is the same in assay [5]. The assay is described as follows: Progestational activity by Clauberg test in rabbits as McPhail index after 10 mg subcutaneous dose. The class given is functional. The method in brief: as §1
For assay [6] the target is unchanged. The assay can be described thus: Progestational activity by Clauberg test in rabbits as McPhail index after 30 mg subcutaneous dose. It is filed as functional. The method in brief:
as §1

The species named for assay [7] is Rattus norvegicus. The assay can be described thus: Ovulation inhibitory activity in rats after 40 mg peroral dose.
The species entered for assay [8] is Rattus norvegicus. The assay is described as follows: Ovulation inhibitory activity in rats after 100 mg peroral dose.
Assay [9] is filed under the species Rattus norvegicus. The assay is described as follows: Ovulation inhibitory activity in rats after 30 mg peroral dose.
In assay [10] the target is T1, Progesterone receptor (Oryctolagus cuniculus). The assay can be described thus: Progestational activity by Clauberg test in rabbits as McPhail index after 100 mg peroral dose. It is filed as functional. The method in brief:
as §1

Assay [11] has the same target. The assay is described as follows: Progestational activity by Clauberg test in rabbits as McPhail index after 300 mg peroral dose. The class given is functional. The method in brief:
as §1

Assay [12] has the same target. The assay can be described thus: Progestational activity by Clauberg test in rabbits as McPhail index after 30 mg peroral dose. It is filed as functional. The method in brief:
as §1

Assay [13] concerns the target T3, Androgen receptor (Rattus norvegicus) (UniProt P15207).
T3 sequence (whole entry): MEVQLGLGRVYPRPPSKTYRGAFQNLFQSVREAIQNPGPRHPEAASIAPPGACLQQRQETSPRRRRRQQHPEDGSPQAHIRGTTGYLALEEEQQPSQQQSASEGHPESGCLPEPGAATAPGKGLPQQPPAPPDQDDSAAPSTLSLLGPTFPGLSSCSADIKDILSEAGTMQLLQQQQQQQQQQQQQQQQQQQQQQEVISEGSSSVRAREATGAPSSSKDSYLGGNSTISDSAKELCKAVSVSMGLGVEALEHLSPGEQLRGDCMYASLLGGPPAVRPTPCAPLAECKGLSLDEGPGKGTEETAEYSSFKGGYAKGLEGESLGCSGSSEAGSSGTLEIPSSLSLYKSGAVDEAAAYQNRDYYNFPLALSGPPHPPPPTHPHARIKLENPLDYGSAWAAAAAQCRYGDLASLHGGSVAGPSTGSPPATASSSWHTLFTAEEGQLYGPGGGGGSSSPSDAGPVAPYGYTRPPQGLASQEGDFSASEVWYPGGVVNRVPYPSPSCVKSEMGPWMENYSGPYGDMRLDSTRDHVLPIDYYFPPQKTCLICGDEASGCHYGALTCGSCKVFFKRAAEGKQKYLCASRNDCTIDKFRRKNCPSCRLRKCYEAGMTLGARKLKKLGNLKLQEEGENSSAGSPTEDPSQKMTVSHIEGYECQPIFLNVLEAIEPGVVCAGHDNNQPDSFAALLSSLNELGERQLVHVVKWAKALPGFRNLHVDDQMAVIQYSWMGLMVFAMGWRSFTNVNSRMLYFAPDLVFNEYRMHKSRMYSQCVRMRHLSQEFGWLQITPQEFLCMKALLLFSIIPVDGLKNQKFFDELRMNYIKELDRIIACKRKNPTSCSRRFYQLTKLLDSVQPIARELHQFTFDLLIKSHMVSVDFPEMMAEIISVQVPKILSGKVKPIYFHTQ
The assay is described as follows: Antiandrogenic activity as prostate weight after subcutaneous administration compared to Spironolactone. The class given is functional, organism-based. The note with it: Prostate gland. The method in brief:
(§2)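 Castrated male Wistar SPF rats (~100 g) were dosed once daily for 12 days, sc at 1–16 mg/rat or po at 1–100 mg/rat, each with testosterone propionate 0.1 mg/rat sc; controls got Tp alone. On day 13, fresh seminal vesicle and ventral prostate weights were taken as % of Tp control. Relative potency came from regression/covariance analysis.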

Assay [14] has as its target T3, Androgen receptor (Rattus norvegicus). The assay can be described thus: Antiandrogenic activity as seminal vesicle weight after subcutaneous administration compared to Spironolactone. It is filed as functional, organism-based. The method in brief: as §2
For assay [15] the target is unchanged. The assay can be described thus: Antiandrogenic activity after peroral administration as relative potency compared to Spironolactone. It is filed as functional, organism-based. The method in brief: as §2

On to `CC(=O)S[C@@H]1CC2=CC(=O)CCC2(C)C2CCC3(C)C(C21)[C@@H]1C[C@@H]1[C@@]31CCC(=O)O1` (stereo partly drawn), for which the Ratio in assay [1] came out at 14. In assay [2], this molecule registered a McPhail index of 1.6. In addition, the Relative potency in assay [3] is 186.

In the case of `CC(=O)S[C@@H]1CC2=CC(=O)C=C[C@]2(C)[C@H]2CC[C@@]3(C)[C@@H]([C@@H]4C[C@@H]4[C@@]34CCC(=O)O4)[C@H]12` (stereo in doubt; 14), in assay [1], the Ratio turned out to be 76. The same molecule gave a Relative potency in [3] of 115.

For `CC(=O)S[C@@H]1CC2=CC(=O)CCC2(C)C2CCC3(C)C(C21)[C@H]1C[C@H]1[C@@]31CCC(=O)O1` (stereo partly drawn), the Ratio in [1] is 18. Moreover, the McPhail index in assay [4] was 3.1; in [5], 2.6; in [6], 3.1. The same molecule showed a Relative potency in [3] of 282.

In the case of `CC(=O)S[C@@H]1CC2=CC(=O)CC[C@]2(C)[C@H]2CC[C@@]3(C)[C@@H](CC[C@@]34CCC(=O)O4)[C@H]12` [SPIRONOLACTONE], the Inhibition in [7] was 16%; in [8], 20%.

For `CC(=O)S[C@@H]1CC2=CC(=O)C=C[C@]2(C)[C@H]2CC[C@@]3(C)[C@@H]([C@@H]4C[C@@H]4[C@@]34CCC(=O)O4)[C@H]12` (stereo in doubt) [MESPIRENONE], the values for the Inhibition in assay [9] and in assay [8] were 0% and 20%, respectively.

As to `CC(=O)S[C@@H]1CC2=CC(=O)[C@@H]3C[C@@H]3C2(C)C2CCC3(C)C(C21)[C@@H]1C[C@@H]1[C@@]31CCC(=O)O1` (stereo partly drawn), in assay [1], the Ratio was determined as 7.8. Besides, the McPhail index in assay [4] was found to be 3.4; in [5], 1; in assay [6] it was 1.6. In assay [7], the Inhibition came to 100%. The Relative potency in assay [3] stood at 228.

With `CC(=O)S[C@@H]1CC2=CC(=O)C=C[C@]2(C)[C@H]2CC[C@@]3(C)[C@@H]([C@@H]4C[C@@H]4[C@@]34CCC(=O)O4)[C@H]12` (stereo in doubt), the Ratio in assay [1] is 33. The McPhail index was 1.6 in [10]; 2.8 in assay [11]; 1 in assay [12]; 2.6 in assay [4]; 1.2 in assay [5]; 1.7 in [6]. Besides, the Relative potency in assay [13] was 0.4; in assay [14] it was 0.2; in [15] it was less than 0.1; in assay [3] it was 333.

Turning to `CC(=O)S[C@@H]1CC2=CC(=O)[C@@H]3C[C@@H]3C2(C)C2CCC3(C)C(C21)[C@H]1C[C@H]1[C@@]31CCC(=O)O1` (stereo partly drawn), the Ratio in assay [1] was found to be 19. Besides, the values for the McPhail index in assay [4], in assay [5] and in assay [6] were 3.1, 2.4 and 3, respectively. The Relative potency is 2.4 in assay [13], 1 in assay [14] and 281 in assay [3].
